# Screens deposited in PubChem by Johns Hopkins Ion Channel Center.
# TRPC4 agonist: activators of mouse TRPC4 channel, primary screen, Fluo4 calcium, HEK293 TRPC4beta/mu-opioid cells | Short transient receptor potential channel 4 (Mus musculus), Q9QUQ5 | Fluo4 calcium fluorescence; hits give high values | B-score at 10 µM | 0.49% of 310,000 active;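 active = B-score above 5 SD of library B-scores, and initial fluorescence ratio not above library mean plus 5 SD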;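 also: positive B-score marks a calcium rise read as TRPC4 activation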
#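 System: HEK293 cells stably co-expressing mouse TRPC4beta and mu-opioid receptor; Schedule: Fluo4 dye loading 45 min at room temperature, 110 s recording; Detection: Fluo4 fluorescence, kinetic; Evaluation: B-scored integrated calcium fluorescence ratio; Controls: buffer (low) and maximal DAMGO (high).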
# TRPC6 act: mouse TRPC6 channel activators, primary screen, cell-based, HEK293, membrane potential dye; HEK293-TRPC6 membrane potential dye fluorescence; hits give high values; B-score at 10 µM; 0.13% of 310,000 active; AID 2550, 2010;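 active = B-score of the integrated fluorescence ratio above library mean plus 3 SD, and starting fluorescence ratio within library mean plus 5 SD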;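 also: higher score means more depolarization so channel activation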
# Target sequence (Q61143 whole entry, looked up): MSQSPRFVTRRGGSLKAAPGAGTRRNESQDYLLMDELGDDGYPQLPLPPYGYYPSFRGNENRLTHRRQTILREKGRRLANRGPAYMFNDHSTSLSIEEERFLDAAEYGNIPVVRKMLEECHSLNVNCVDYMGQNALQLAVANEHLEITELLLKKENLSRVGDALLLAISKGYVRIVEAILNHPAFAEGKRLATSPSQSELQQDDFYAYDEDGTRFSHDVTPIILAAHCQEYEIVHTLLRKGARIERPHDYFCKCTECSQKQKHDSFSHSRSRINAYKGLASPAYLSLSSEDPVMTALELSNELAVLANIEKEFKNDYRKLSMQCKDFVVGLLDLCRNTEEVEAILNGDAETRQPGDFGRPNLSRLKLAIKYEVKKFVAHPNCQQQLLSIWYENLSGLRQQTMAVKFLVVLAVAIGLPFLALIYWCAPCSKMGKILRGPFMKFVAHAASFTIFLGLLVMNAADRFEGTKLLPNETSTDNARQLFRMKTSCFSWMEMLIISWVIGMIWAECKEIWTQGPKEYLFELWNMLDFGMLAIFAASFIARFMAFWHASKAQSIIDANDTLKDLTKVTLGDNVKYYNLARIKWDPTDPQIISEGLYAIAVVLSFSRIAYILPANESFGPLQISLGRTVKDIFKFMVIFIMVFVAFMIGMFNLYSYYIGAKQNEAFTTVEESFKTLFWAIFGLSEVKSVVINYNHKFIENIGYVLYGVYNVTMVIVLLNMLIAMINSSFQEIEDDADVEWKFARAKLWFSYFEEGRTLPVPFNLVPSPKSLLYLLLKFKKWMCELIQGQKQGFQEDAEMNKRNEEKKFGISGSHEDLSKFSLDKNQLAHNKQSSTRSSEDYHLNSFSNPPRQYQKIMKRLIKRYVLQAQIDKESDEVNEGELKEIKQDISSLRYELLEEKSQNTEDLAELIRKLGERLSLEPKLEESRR
# TRPC4 potent: positive allosteric modulators of TRPC4, primary screen, cell-based, mouse TRPC4beta, HEK293 mu-opioid, Fluo-4 calcium. 0.42% of 310,000 active. B-score at 10 µM. Short transient receptor potential channel 4 (Mus musculus), Q9QUQ5. AID 2227, 2009. DAMGO EC20, Fluo-4 Ca2+ flux; hits give high values;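 active = B-score of calcium response area above 5 SD of library B-scores, with initial fluorescence ratio within 5 SD of library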;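 also: B-score of integrated fluorescence ratio over time as area under calcium response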
# TRPC6 inhibitor: mouse TRPC6 channel inhibitors, primary screen, cell-based, HEK293, membrane potential dye | Short transient receptor potential channel 6 (Mus musculus), Q61143 | ACh-evoked depolarization; hits give low values | B-score at 10 µM | 1.1% of 310,000 active | AID 2553, 2010;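 active = B-score under library mean minus 3 SD, initial fluorescence not abnormally high, positive integrated signal ratio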;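 also: B-score derived from integrated fluorescence ratio over the kinetic read; more negative B-score means stronger inhibition of depolarization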
# TRPC4 inh: inhibitors of mouse TRPC4 channel, primary screen, Fluo4 calcium, HEK293 TRPC4beta/mu-opioid cells; Short transient receptor potential channel 4 (Mus musculus), Q9QUQ5; 0.39% of 300,000 active; DAMGO-evoked Fluo4 calcium flux; hits give low values; B-score at 10 µM; AID 2247, 2010;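 active = B-score over 3 SD under the library average, no early fluorescence shift, positive overall ratio signal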
#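 material = TRPC4beta/mu-opioid receptor HEK293 cell line | probe or stimulus = sequential submaximal and maximal DAMGO stimulation | compound dosing = one concentration per compound | measured by = Fluo4 Ca2+ flux fluorescence | evaluation = integrated fluorescence ratio relative to baseline, converted to per-well B score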
# TRPC4 sel inh 2: second selectivity test of TRPC6 inhibitors: effect on mouse TRPC4; 42% of 920 active; inhibition, % at 10 µM; AID 2776; shares compounds with TRPC6 inhibitor; HEK293 TRPC4/MOR, membrane potential dye fluorescence; channel activated by saturating DAMGO dose;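 active = compounds whose fluorescence signal differed from control wells by over 3 SD, either direction, in both duplicate plates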
# TRPC4 spec: mouse TRPC4 modulation by TRPC6 hits, confirmation, selectivity assay for TRPC6 inhibitor project, cell-based, HEK293 TRPC4/mu-opioid, membrane potential dye. shares compounds with TRPC6 inhibitor. membrane potential fluorescence. activity change, negative = inhibition, % at 10 µM. 61% of 920 active;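 active = rise or fall in signal beyond 3 SD of buffer-only wells in both replicate plates, either sign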;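 also: integrated kinetic ratio of fluorescence range over baseline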
# HEK293 MPD ctr 2-1: nonspecific membrane potential effects, parental HEK293, confirmation, counter-screen for TRPC6 inhibitor project, cell-based, second counter screen; shares compounds with TRPC6 inhibitor; parental HEK293 membrane potential dye fluorescence; maximal acetylcholine challenge after compound addition; signal change vs control, % at 10 µM; 31% of 920 active;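 active = membrane potential signal moving either way by over 3 SD of the maximum-effect control, in both duplicate plates, meaning non-specific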
# HEK293 MPD ctr-1: membrane potential modulation in parental HEK293, confirmation, counter-screen for TRPC6 inhibitor project, cell-based; shares compounds with TRPC6 inhibitor; parental HEK293 membrane potential dye fluorescence; membrane potential signal change, % at 10 µM; 60% of 920 active; AID 2780, 2010;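 active = membrane potential signal shifting up or down by more than 3 SD of buffer-only wells, on both duplicate plates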
# HEK293 MPD ctr-2: parental HEK293 membrane potential modulation, confirmation, counter-screen for TRPC6 modulator project, cell-based | shares compounds with TRPC6 inhibitor | membrane potential dye fluorescence | membrane potential signal change, % at 10 µM | 51% of 2,400 active;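 active = membrane potential signal moves up or down beyond 5 SD from buffer-only wells, on both duplicate plates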
# HEK293 MPD ctr 2-2: second counter-screen for TRPC6 modulators: effect in parental HEK293 cells | shares compounds with TRPC6 inhibitor | membrane potential dye fluorescence; after compound, maximal acetylcholine stimulation | inhibition, % at 10 µM | 14% of 2,400 active | AID 488926;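 active = membrane potential signal drops by more than 5 SD from the mean control signal, in both duplicate plates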;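 also: plate controls were acetylcholine ECmax control wells for no effect and buffer only wells for full effect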
# TRPC4/MOR mod: TRPC4 modulation by TRPC6 hit compounds, confirmation, selectivity assay for TRPC6 modulator project, cell-based, HEK293 TRPC4/mu-opioid, membrane potential dye, mouse. percent change from control (negative = decrease, positive = increase), % at 10 µM. membrane potential fluorescence. 69% of 2,400 active. AID 488927, 2010. shares compounds with TRPC6 inhibitor;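 active = membrane potential signal moved up or down beyond 5 SD of buffer control wells, in both duplicate plates, actives on both sides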;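 also: plate controls were assay buffer wells for no effect and DAMGO maximal-effect wells for full effect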
# TRPC4 ctr inh 2: second check of whether TRPC6 modulators also affect mouse TRPC4. AID 488928. 55% of 2,400 active. inhibition, % at 10 µM. shares compounds with TRPC6 inhibitor. HEK293 TRPC4/mu-opioid, membrane potential dye fluorescence; stimulated with maximal-effect DAMGO;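 active = drop in membrane potential signal beyond 5 SD of the control wells in both duplicate plates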;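 also: TRPC4 counter screen for TRPC6 hits run under conditions tuned for TRPC6 not TRPC4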
# TRPC6 inh conf: mouse TRPC6 channel inhibitors, confirmation, HEK293 cells, membrane potential dye, duplicate; 43% of 3,300 active; shares compounds with TRPC6 inhibitor; ACh-evoked depolarization; inhibition, % at 10 µM;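 active = fluorescence ratio falls more than 5 SD below the full-stimulation control mean, in both duplicate runs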;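 also: integrated fluorescence ratio of peak minus minimum over baseline after agonist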
# TRPC6 act confirm: mouse TRPC6 channel activators, confirmation, HEK293 cells, membrane potential dye, duplicate; shares compounds with TRPC6 inhibitor; HEK293-TRPC6 membrane potential dye fluorescence, FDSS; 11% of 2,800 active; activation, % at 10 µM; AID 488961, 2010;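 active = ratio signal rise beyond 5 SD above unstimulated control wells' mean, seen in both duplicate runs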;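 also: plate controls were buffer EC0 wells for no effect and acetylcholine ECmax response for full effect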
# The depositor's hits bear a star; i = inactive; / = not tested or not shown. An excerpt weighted towards active compounds, which were near 2.3% of everything screened.
SMILES,TRPC4 agonist,TRPC6 act,TRPC4 potent,TRPC6 inhibitor,TRPC4 inh,HEK293 MPD ctr-2,HEK293 MPD ctr 2-2,TRPC4/MOR mod,TRPC4 ctr inh 2,TRPC6 inh conf,TRPC6 act confirm,others
c1cncc(CNc2ncnc3sccc23)c1,44*,27.5*,i,i,i,i,i,i,i,i,i,
CCN(CC)CCNC(=O)c1ccc(NC(=O)c2cc(S(=O)(=O)N3CCCCC3)ccc2C)cc1,i,i,i,-5.26*,i,i,65.0%*,10.5%*,i,60.0%*,i,
COc1ccc(CCn2c(=N)c(C(=O)N3CCN(C)CC3)cc3c(=O)n4ccccc4nc32)cc1,i,i,i,-7.18*,i,-274.5%*,83.5%*,-49.5%*,62.0%*,68.0%*,i,
CC(=O)NNC(=S)NC(=O)c1ccc(C)cc1,i,i,i,i,i,/,/,/,/,/,/,
Cc1ccc(-c2nn(-c3cccc(F)c3)cc2CNCc2cccnc2)o1,121*,i,i,-5.66*,i,i,i,41.0%*,85.0%*,i,i,
COc1ccc(Nc2c3c(nc4ccccc24)CCC3)cc1,i,i,i,-5.24*,-7*,157.0%*,i,24.5%*,36.0%*,i,/,
O=c1oc2ccccc2c(O)c1/C=N/c1ncccn1,i,i,i,i,i,/,/,/,/,/,/,
CN(C)c1cc[n+](CC(=O)c2ccc(-c3ccccc3)cc2)cc1,i,i,i,-7.68*,i,/,/,/,/,i,/,TRPC4 sel inh 2=i;TRPC4 spec=-0.5%*;HEK293 MPD ctr 2-1=47.0%*;HEK293 MPD ctr-1=3.3%*
C=CCn1c(=N)c(C(=O)NCCCOC)cc2c(=O)n3cccc(C)c3nc21,i,i,i,-5.23*,i,225.5%*,83.0%*,39.5%*,i,i,/,
CCOc1ccc(N=Cc2ccc3ccccc3c2)cc1,i,i,i,i,i,/,/,/,/,/,/,
CN(C)CCCN(C(=O)c1ccc([N+](=O)[O-])s1)c1nc2cc3c(cc2s1)OCCO3,i,i,i,i,i,/,/,/,/,/,/,
COc1cc(OC)cc(C(=O)Nc2sc3c(c2C(N)=O)CCC3)c1,i,i,i,i,i,/,/,/,/,/,/,
O=C(CC1Nc2cccc3cccc(c23)NC1=O)Nc1ccc(F)cc1 (centres undefined),i,i,i,-5.03*,i,i,i,-11.0%*,40.0%*,i,i,
CC[N+](C)(CC)CCC(c1ccccc1)C1CCCCC1 (centres undefined),i,i,i,-9.59*,i,/,/,/,/,81.2%*,i,TRPC4 sel inh 2=i;TRPC4 spec=i;HEK293 MPD ctr 2-1=-16.0%*;HEK293 MPD ctr-1=i
Cc1ccc(Nc2c(-c3ccc(N(C)C)cc3)nc3ncccn23)cc1,i,i,i,i,i,/,/,/,/,/,/,
O=C(/C=C/c1ccc(N2CCC(c3ccccc3)=N2)cc1)c1ccccc1,i,14.9*,i,i,i,350.5%*,i,80.0%*,i,i,46.5%*,
CC1CCCN(Cc2c(O)ccc3c(=O)c(-c4nc5ccccc5s4)c(N)oc23)C1 (centres undefined),i,i,i,-5.83*,i,i,i,i,48.0%*,i,i,
COC(=O)C1=NNC2(c3ccc(Cl)cc3)C(=O)N(c3ccccc3)C(=O)C12 (centres undefined),i,i,i,i,i,/,/,/,/,/,/,
O=C(CN(Cc1ccco1)C(=O)Cn1nnc(-c2cccs2)n1)NCC1CCCO1 (centres undefined),i,i,i,i,i,/,/,/,/,/,/,
COc1ccc(-c2cc(C(=O)O)c3c(C)nn(-c4ccccn4)c3n2)cc1,i,i,i,i,i,/,/,/,/,/,/,
CSc1cccc(NC(=S)N(CCCN2CCCC(C)C2)Cc2cccs2)c1 (centres undefined),i,i,i,-8.05*,i,/,/,/,/,56.0%*,i,TRPC4 sel inh 2=48.5%*;TRPC4 spec=2.2%*;HEK293 MPD ctr 2-1=i;HEK293 MPD ctr-1=3.1%*
O=[N+]([O-])c1ccc(-[n+]2nc(-c3ccccc3)nn2-c2ccccc2)cc1,i,i,i,i,i,/,/,/,/,/,/,
